Columns and labels:
[1] = tested on: Human immunodeficiency virus 2; assay: Antiviral activity against HIV2 ROD infected in human MT4 cells assessed as inhibition of virus-induced cytopathic effect by MTT assay; type: functional, organism-based; conditions: Human immunodeficiency virus 2, ISOLATE ROD
In short: (§1)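 MT-4 cells, spun 5 min at 1000 rpm and resuspended at 6×10^5 cells/mL, infected with HIV-1(IIIB) or HIV-2(ROD) at 100–300 CCID50. Compounds added at start as serial fivefold dilutions, triplicate wells. Viability read by MTT at 540 and 690 nm five days post-infection, using the median OD of three wells. EC50 is the concentration giving 50% protection against virus-induced cytopathicity.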

[2] = Cytotoxicity against HIV2 ROD infected in human MT4 cells by MTT assay; type: cell-based; conditions: MT4 cells infected with HIV2 ROD
In short: (§2)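 Cytotoxicity measured in parallel on mock-infected MT-4 cells (6×10^5 cells/mL) that received culture medium instead of virus. Serial fivefold compound dilutions were run in triplicate. MTT read-out after 5 days at 540 and 690 nm, using the median OD of three wells. CC50 is the concentration that reduces OD540 of the mock-infected control by 50%.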

[3] = Selectivity index, ratio of CC50 for HIV2 ROD infected in human MT4 cells to EC50 for HIV1 3B; type: toxicity, cell-based; conditions: MT4 cells infected with HIV2 ROD, read-out: Ratio CC50/EC50
In short: (§3)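 Selectivity index calculated as CC50/EC50. Both values come from the parallel 5-day MTT assays in MT-4 cells, with mock-infected and HIV-infected wells on the same plate.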

[4] = Selectivity index, ratio of CC50 for HIV1 3B infected in human MT4 cells to EC50 for HIV1 3B; type: toxicity, cell-based; conditions: MT4 cells infected with HIV1 3B, read-out: Ratio CC50/EC50; in short: as §3
[5] = Cytotoxicity against HIV1 3B infected in human MT4 cells by MTT assay; type: cell-based; conditions: MT4 cells infected with HIV1 3B; in short: as §2
[6] = tested on: Human immunodeficiency virus 1; assay: Antiviral activity against HIV1 3B infected in human MT4 cells assessed as inhibition of virus-induced cytopathic effect by MTT assay; type: functional, organism-based; conditions: Human immunodeficiency virus 1, 3B; in short: as §1
[7] = target: Human immunodeficiency virus type 1 reverse transcriptase (Human immunodeficiency virus 1, UniProt Q72547); assay: Inhibition of HIV1 recombinant reverse transcriptase assessed as incorporation of biotin-dUTP into […] by colorimetric analysis
In short: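 Highly purified recombinant HIV-1 RT, with […] as template primer on plate-linked nucleotides. Activity measured colorimetrically as incorporation of biotin-dUTP.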

[8] = tested on: Human immunodeficiency virus; assay: Antiviral activity against wild type HIV; type: functional, organism-based; conditions: Human immunodeficiency virus 1
[9] = tested on: Human immunodeficiency virus; assay: Antiviral activity against HIV harboring reverse transcriptase K103N/Y181C mutant; type: functional, organism-based; conditions: Human immunodeficiency virus 1
In short: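 MT-4 cells (6×10^5 cells/mL) were infected with 100–300 CCID50 of virus, and mock-infected cells were run in parallel. Compounds were tested in serial fivefold dilutions in triplicate wells. After 5 days, viability was read by MTT reduction at 540 and 690 nm using the median OD of three wells. EC50 is the concentration giving 50% protection against virus-induced cytopathicity.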

SMILES: O=C(CSc1nccnc1-c1ccccc1Cl)Nc1ccccc1
- EC50 [1]: > 33 µM
- CC50 [2]: 33 µM
- selectivity ratio [3]: < 1
- selectivity ratio [4]: < 1
- CC50 [5]: 35 µM
- EC50 [6]: > 35 µM

SMILES: O=C(CSc1nccnc1-c1ccccc1Cl)Nc1ccccc1F
- EC50 [1]: > 91 µM
- CC50 [2]: 91 µM
- selectivity ratio [3]: < 1
- selectivity ratio [4]: 9
- CC50 [5]: 48 µM
- EC50 [6]: 5.3 µM

SMILES: O=C(CSc1nccnc1-c1ccccc1Cl)Nc1ccccc1Cl
- EC50 [1]: > 46 µM
- CC50 [2]: 46 µM
- selectivity ratio [3]: < 1
- selectivity ratio [4]: 7
- CC50 [5]: 34 µM
- EC50 [6]: 4.6 µM

SMILES: O=C(CSc1nccnc1-c1ccccc1Cl)Nc1ccc(Cl)cc1Cl
- EC50 [1]: > 34 µM
- CC50 [2]: 34 µM
- selectivity ratio [3]: < 1
- selectivity ratio [4]: 6
- CC50 [5]: 29 µM
- EC50 [6]: 5.2 µM

SMILES: O=C(CSc1nccnc1-c1ccccc1Cl)Nc1ccccc1Br
- EC50 [1]: > 41 µM
- CC50 [2]: 41 µM
- selectivity ratio [3]: < 1
- selectivity ratio [4]: 7
- CC50 [5]: 31 µM
- EC50 [6]: 4.2 µM

SMILES: Cc1ccc(NC(=O)CSc2nccnc2-c2ccccc2Cl)c(Br)c1
- EC50 [1]: > 35 µM
- CC50 [2]: 35 µM
- selectivity ratio [3]: < 1
- selectivity ratio [4]: 9
- CC50 [5]: 31 µM
- EC50 [6]: 4.3 µM

SMILES: O=C(CSc1nccnc1-c1ccccc1Cl)Nc1ccc(Cl)cc1Br
- EC50 [1]: > 29 µM
- CC50 [2]: 29 µM
- selectivity ratio [3]: < 1
- selectivity ratio [4]: 5
- CC50 [5]: 26 µM
- EC50 [6]: 5.1 µM

SMILES: CC(=O)c1ccc(NC(=O)CSc2nccnc2-c2ccccc2Cl)c(Br)c1
- EC50 [1]: > 31 µM
- CC50 [2]: 31 µM
- selectivity ratio [3]: < 1
- selectivity ratio [4]: 12
- CC50 [5]: 30 µM
- EC50 [6]: 2.5 µM

SMILES: COC(=O)c1ccc(NC(=O)CSc2nccnc2-c2ccccc2Cl)c(Br)c1
- EC50 [1]: > 108 µM
- CC50 [2]: 108 µM
- selectivity ratio [3]: < 1
- selectivity ratio [4]: 25
- CC50 [5]: 95 µM
- EC50 [6]: 3.7 µM

SMILES: CCOC(=O)c1ccc(NC(=O)CSc2nccnc2-c2ccccc2Cl)c(Br)c1
- EC50 [1]: > 62 µM
- CC50 [2]: 62 µM
- selectivity ratio [3]: < 1
- selectivity ratio [4]: 5
- CC50 [5]: 45 µM
- EC50 [6]: 9 µM

SMILES: O=C(CSc1nccnc1-c1ccccc1Cl)Nc1ccccc1[N+](=O)[O-]
- EC50 [1]: > 55 µM
- CC50 [2]: 55 µM
- IC50 [7]: 50 µM
- selectivity ratio [3]: < 1
- selectivity ratio [4]: 23
- CC50 [5]: 39 µM
- EC50 [6]: 1.7 µM

SMILES: Cc1ccc(NC(=O)CSc2nccnc2-c2ccccc2Cl)c([N+](=O)[O-])c1
- EC50 [1]: > 148 µM
- CC50 [2]: 148 µM
- selectivity ratio [3]: < 1
- selectivity ratio [4]: 19
- CC50 [5]: 54 µM
- EC50 [6]: 2.9 µM

SMILES: O=C(CSc1nccnc1-c1ccccc1Cl)Nc1cccnc1Cl
- EC50 [1]: > 166 µM
- CC50 [2]: 166 µM
- selectivity ratio [3]: < 1
- selectivity ratio [4]: 64
- CC50 [5]: 152 µM
- EC50 [6]: 2.3 µM

SMILES: COC(=O)c1sccc1NC(=O)CSc1nccnc1-c1ccccc1Cl
- EC50 [1]: > 48 µM
- CC50 [2]: 48 µM
- selectivity ratio [3]: < 1
- selectivity ratio [4]: < 1
- CC50 [5]: 68 µM
- EC50 [6]: > 68 µM

SMILES: Cc1ccc2sc(NC(=O)CSc3nccnc3-c3ccccc3Cl)nc2c1
- EC50 [1]: > 30 µM
- CC50 [2]: 30 µM
- selectivity ratio [3]: < 1
- selectivity ratio [4]: < 1
- CC50 [5]: 32 µM
- EC50 [6]: > 32 µM

SMILES: O=C(CSc1nccnc1-c1ccccc1Cl)N1CCCc2ccccc21
- EC50 [1]: > 34 µM
- CC50 [2]: 34 µM
- selectivity ratio [3]: < 1
- selectivity ratio [4]: < 1
- CC50 [5]: 33 µM
- EC50 [6]: > 33 µM

SMILES: O=C(CSc1nccnc1-c1ccccc1Cl)N1CCc2ccccc2C1
- EC50 [1]: > 50 µM
- CC50 [2]: 50 µM
- selectivity ratio [3]: < 1
- selectivity ratio [4]: 8
- CC50 [5]: 33 µM
- EC50 [6]: 4.1 µM

SMILES: NS(=O)(=O)c1ccc(NC(=O)CSc2nnc(Br)n2-c2ccc(C3CC3)c3ccccc23)c(Cl)c1
- EC50 [8]: 140 nM
- EC50 [9]: 230 nM

SMILES: CC(C)Nc1cccnc1N1CCN(C(=O)c2cc3cc(NS(C)(=O)=O)ccc3[nH]2)CC1 [DELAVIRDINE]
- CC50 [2]: > 36 µM
- selectivity ratio [4]: > 1100
- CC50 [5]: > 36 µM

SMILES: O=C1Nc2ccc(Cl)cc2[C@@](C#CC2CC2)(C(F)(F)F)O1 [EFAVIRENZ]
- CC50 [2]: > 6.3 µM
- CC50 [5]: > 6.3 µM

SMILES: Cc1ccnc2c1NC(=O)c1cccnc1N2C1CC1 [NEVIRAPINE]
- CC50 [2]: > 15 µM
- CC50 [5]: > 15 µM

SMILES: Nc1ccn([C@H]2CC[C@@H](CO)O2)c(=O)n1 [ZALCITABINE]
- CC50 [2]: > 95 µM
- selectivity ratio [3]: > 74
- selectivity ratio [4]: > 93
- CC50 [5]: > 95 µM

SMILES: Cc1cn([C@H]2C[C@H](N=[N+]=[N-])[C@@H](CO)O2)c(=O)[nH]c1=O [ZIDOVUDINE]
- CC50 [2]: 249 µM
- selectivity ratio [3]: 56900
- selectivity ratio [4]: 12200
- CC50 [5]: 249 µM
- EC50 [6]: 0.021 µM

— ChEMBL document CHEMBL2203239, “Discovery of novel 2-(3-(2-chlorophenyl)pyrazin-2-ylthio)-N-arylacetamides as potent HIV-1 inhibitors using a structure-based bioisosterism approach” (Bioorg Med Chem, 2012)
